Source: PubChem
ERAP1 inh: blocks human ERAP1 aminopeptidase activity; Q9NZ08; 340,000 compounds, 0.15% hits; recombinant ERAP1, Leu-AMC fluorescence, 60 min; AID 652197; inhibition, % at 10.7 µM;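 active means mean replicate inhibition of at least 30%, or all replicates individually reaching that 30% level; inactive means mean below 30% and not every replicate reaching it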
Target sequence (Q9NZ08 whole entry, looked up): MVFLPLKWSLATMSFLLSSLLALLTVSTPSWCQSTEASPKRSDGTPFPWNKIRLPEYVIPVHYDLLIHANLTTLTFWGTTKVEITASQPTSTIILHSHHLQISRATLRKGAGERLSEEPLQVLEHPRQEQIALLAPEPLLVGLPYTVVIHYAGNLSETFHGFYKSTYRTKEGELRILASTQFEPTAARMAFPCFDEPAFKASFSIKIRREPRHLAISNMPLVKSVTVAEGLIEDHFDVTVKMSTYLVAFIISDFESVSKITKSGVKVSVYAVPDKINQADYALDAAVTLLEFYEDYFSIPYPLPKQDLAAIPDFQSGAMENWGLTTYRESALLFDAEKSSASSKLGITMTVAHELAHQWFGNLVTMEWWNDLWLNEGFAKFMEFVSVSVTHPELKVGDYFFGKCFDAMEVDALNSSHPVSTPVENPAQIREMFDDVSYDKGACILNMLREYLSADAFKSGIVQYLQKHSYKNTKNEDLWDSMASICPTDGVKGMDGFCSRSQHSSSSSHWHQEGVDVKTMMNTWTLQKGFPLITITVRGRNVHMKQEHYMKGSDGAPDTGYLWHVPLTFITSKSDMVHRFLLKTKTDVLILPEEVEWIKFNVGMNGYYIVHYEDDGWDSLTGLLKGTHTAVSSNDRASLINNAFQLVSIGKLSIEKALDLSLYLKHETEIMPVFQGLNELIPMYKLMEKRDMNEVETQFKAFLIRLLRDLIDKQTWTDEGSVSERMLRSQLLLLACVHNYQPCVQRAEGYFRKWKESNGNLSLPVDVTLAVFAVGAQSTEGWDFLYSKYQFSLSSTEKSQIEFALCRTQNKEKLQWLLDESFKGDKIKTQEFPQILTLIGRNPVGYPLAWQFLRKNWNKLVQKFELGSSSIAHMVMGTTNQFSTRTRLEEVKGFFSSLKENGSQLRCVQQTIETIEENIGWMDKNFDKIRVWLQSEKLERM
SIRT5 block: sirtuin-5 (human) deacylase inhibition; Q9NXA8; Purified SirT5, succinyl-peptide AMC, trypsin-coupled fluorescence; inhibition, % at 15 µM; 330,000 compounds, 1.1% hits; AID 652115; in the data active means inhibition above about 15%; inconclusive means no clear call, values can overlap the other calls
E-selectin induc: induces E-selectin expression in human endothelial cells; P16581; HUVEC E-selectin immunofluorescence imaging; normalized: neutral wells 0, TNF-alpha wells 100; activation, % at 7.58 µM; 260,000 compounds, 0.37% hits; AID 686992;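 active means mean E-selectin-positive cell signal at least 10% of the positive control, reached in at least 60% of replicates, without over 20% cell loss; inconclusive means no rule given, readout overlaps actives, possibly toxicity-flagged; inactive means the rest, including those meeting only one limit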
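material = human umbilical vein endothelial cells (HUVEC), E-selectin induction | quantity = 3,000 cells/well | medium = EGM-2 growth medium on 0.1% gelatin-coated wells | technique = immunofluorescence imaging | read-out basis = % PE-positive cells | control set = TNF-alpha positive control, DMSO neutral control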
DENV2 CPE: inhibitors of DENV2 cytopathic effect. DENV2-infected cells, cytopathic effect rescue, plate reader. CPE inhibition, % at 9.99 µM. 350,000 compounds, 1.7% hits; in the data active means CPE inhibition above about 20%, passing the limit was not always enough; inconclusive means no clear call, values can overlap the other calls; tested in BHK-21 cells
PglD DTNB: inhibitors of Campylobacter jejuni PglD acetyltransferase. purified PglD enzyme, DTNB colorimetric CoA detection. inhibition, % at 12.5 µM. 360,000 compounds, 0.098% hits. AID 602405; in the data active means inhibition above about 16%, passing the limit was not always enough; inconclusive means no clear call, values can overlap the other calls
Each line names hits and unclear results; the compound was inactive in the other large screens; ! = a repeat was not active. This is a sample that favours compounds with a hit; in the whole collection about 2.5% have one here.

COc1ccc2c(c1)C(=O)O[C@@H](c1ccccc1)C[C@@H](O)C(=O)CC2	SIRT5 block 20, DENV2 CPE 33 (no result: PglD DTNB)
Cc1noc(C)c1S(=O)(=O)Nc1ccc2c(c1)C(=O)N([C@H](C)CO)C[C@@H](C)[C@H](CN(C)Cc1ccc(C(F)(F)F)cc1)OCCCC[C@@H](C)O2	SIRT5 block 24
Cc1ccc(S(=O)(=O)Nc2ccc3c(c2)CC(=O)N([C@@H](C)CO)C[C@H](C)[C@@H](CN(C)Cc2ccc(-c4ccccc4)cc2)O3)cc1	SIRT5 block 19
COc1cccc(NC(=O)C2C3C=CC4(O3)C2C(=O)N(CCCN2CCCCC2)C4C(=O)NC2CCCCC2)c1 (stereo unspecified)	E-selectin induc 29
C[C@@H]1CN([C@@H](C)CO)C(=O)Cc2cc(NC(=O)Nc3cccc4ccccc34)ccc2O[C@H]1CN(C)C(=O)Nc1cccc2ccccc12	DENV2 CPE 44.6 (no result: PglD DTNB)
CC(C)NC(=O)N[C@H]1CC[C@H](CCNC(=O)C2CCCC2)O[C@@H]1CO	SIRT5 block 25, DENV2 CPE inconclusive (no result: ERAP1 inh)
CC1C(=O)N(Cc2cn(Cc3ccco3)nn2)CCS(=O)(=O)N1Cc1ccc(-c2ccccc2C(F)(F)F)cc1 (stereo unspecified)	DENV2 CPE 65.4 (no result: E-selectin induc)
CCN(CCCNC(=O)C1CCC(=O)N1Cc1ccc(C)cc1)c1cccc(C)c1 (stereo unspecified)	SIRT5 block 17 (no result: E-selectin induc, DENV2 CPE)
O=C(C[C@@H]1C=C[C@@H](NC(=O)c2ccncc2)[C@H](CO)O1)Nc1ccccc1	DENV2 CPE 34.7 (no result: PglD DTNB)
C[C@H](CO)N1C[C@H](C)[C@@H](CN(C)Cc2cccc(O)c2)OCc2ccccc2-c2c(n(C)c3ccccc23)C1=O	none (no result: PglD DTNB)
Cc1cccc(C)c1NC(=S)NC1CCCCC1	DENV2 CPE 68 (no result: PglD DTNB)
CCN(Cc1ccc(OC)c(COC)c1)CC1CCCN(CCc2cccc(OC)c2)C1 (stereo unspecified)	DENV2 CPE 25 (no result: SIRT5 block, E-selectin induc)
NC(=O)CC(NC(=O)Cc1cccc2ccccc12)c1ccc(NCCc2ccc(F)cc2)c([N+](=O)[O-])c1 (stereo unspecified)	none (no result: ERAP1 inh, SIRT5 block, DENV2 CPE)
CN1C(=O)/C(=C2\SC(N3CCCCCC3)=NC2=O)c2ccccc21	SIRT5 block 32 (no result: E-selectin induc, DENV2 CPE)
Oc1cccc(/C=N/NC(=S)NCCN2CCOCC2)c1O	none (no result: PglD DTNB)
Cc1ccc(S(=O)(=O)Nc2ccc3c(c2)C(=O)N([C@@H](C)CO)C[C@@H](C)[C@H](CN(C)Cc2ccc(C(F)(F)F)cc2)OCCCC[C@H](C)O3)cc1	none (no result: E-selectin induc)
O=C(Cc1nnc(NC(=O)Nc2ccc(Cl)cc2)s1)NCc1ccccc1	SIRT5 block 38 (no result: E-selectin induc, PglD DTNB)
COc1ccccc1N1CCN(C2CCCN(C(=O)c3ccoc3C)C2)CC1 (stereo unspecified)	none
Cc1noc(C)c1NC(=O)N[C@@H]1CC[C@@H](CCNC(=O)C2CCCC2)O[C@@H]1CO	none
O=C(Nc1ccc(F)cc1)N[C@@H]1CC[C@@H](CCn2cc(C3(O)CCCC3)nn2)O[C@H]1CO	none
CCCCNc1c(N2CCN(C(=O)OCC)CC2)c(=O)c1=O	none (no result: SIRT5 block)
C[C@H]1CN([C@@H](C)CO)S(=O)(=O)c2ccc(/C=C/c3ccccc3)cc2O[C@@H]1CN(C)C(=O)c1ccc2c(c1)OCO2	none
O=C(C1CC1)N1CC[C@@H]2[C@H]1c1cc(C#Cc3ccc(F)cc3)ccc1N[C@@H]2CO	DENV2 CPE 27.0 (no result: ERAP1 inh, SIRT5 block)
Cc1noc(C)c1NC(=O)Nc1ccc2c(c1)CC(=O)N([C@H](C)CO)C[C@H](C)[C@H](CN(C)C(=O)Nc1cccc3ccccc13)O2	DENV2 CPE 63.3
C[C@@H]1CN([C@H](C)CO)C(=O)c2cccc(NC(=O)Nc3ccccc3)c2O[C@@H]1CN(C)S(=O)(=O)c1cccs1	none (no result: ERAP1 inh, SIRT5 block, DENV2 CPE, PglD DTNB)
COc1ccc(C(=O)/C=C2\NCCc3cc(OC)c(OC)cc32)cc1OC	none (no result: E-selectin induc)
CC#CCN1C=C(C(=O)OCC)C(C)N(Cc2ccc(Br)cc2)S1(=O)=O (stereo unspecified)	none
CN(C)C(=O)c1ccc(-c2ccccc2[C@@H]2[C@H](C#N)N(C(=O)C3CC3)[C@H]2CO)cc1	none (no result: PglD DTNB)
Cc1c(C(=O)NCCSCc2c(F)cccc2Cl)cnn1-c1ccc(F)cc1	none
Brc1ccc2oc(-c3ccn[nH]3)cc2c1	E-selectin induc 73.8 (no result: ERAP1 inh, SIRT5 block)
COc1ccc(S(=O)(=O)Nc2ccc3c(c2)CC(=O)N([C@H](C)CO)C[C@@H](C)[C@@H](CN(C)C(=O)NC2CCCCC2)O3)cc1	E-selectin induc 55, DENV2 CPE inconclusive
N#Cc1ccccc1OCC(=O)OCC(=O)c1ccc2c(c1)NC(=O)CO2	ERAP1 inh 36 (no result: E-selectin induc, DENV2 CPE)
Cc1ccc(CN2C(=O)CCC2(C)c2nnnn2-c2c(C)cccc2C)cc1 (stereo unspecified)	SIRT5 block 16 (no result: PglD DTNB)
COc1ccccc1-c1ccc(SCC(=O)NC2CCCCC2)nn1	none (no result: E-selectin induc)
N#CCNC(=O)c1nn2c(C(F)(F)F)cc(-c3ccccc3)nc2c1Br	none
COc1cccc(C#Cc2ccc([C@@H]3[C@@H](C#N)N(C(=O)C4CC4)[C@H]3CO)cc2)c1	DENV2 CPE 26
CO[C@@H](CN(C)CC1CCOCC1)[C@H](C)CN(C(=O)Nc1ccc(F)cc1)[C@H](C)CO	SIRT5 block 16
Cc1cn(CC(=O)NCCCc2ccccc2)c(=O)[nH]c1=O	none
COc1cc(NC(=O)CCc2nnc3ccc(N4CCN(c5cccc(OC)c5)CC4)nn23)cc(OC)c1	none (no result: E-selectin induc)
CCCN1[C@@H]2c3ccc(-c4ccc(F)cc4)c(=O)n3C[C@H]1[C@H](CO)[C@H]2C(=O)NCCOC	none
COc1ccc(NC(=O)N(C)C[C@H]2Oc3c(NS(C)(=O)=O)cccc3C(=O)N([C@@H](C)CO)C[C@H]2C)cc1	SIRT5 block 33 (no result: E-selectin induc)
COC(=O)NNC(=O)C(C)Oc1ccc(Cl)cc1Cl (stereo unspecified)	none (no result: E-selectin induc, PglD DTNB)
CCOC(=O)c1c(CSc2ccccc2)n(C)c2cc(Br)c(O)c(CN(C)C)c12	none (no result: PglD DTNB)
COc1ccc2c(c1)C(C)=CC(C)(C)N2S(=O)(=O)c1ccc(C)cc1	none (no result: E-selectin induc, PglD DTNB)
CCn1c(SCc2cccc(F)c2)nnc1-c1ccncc1	DENV2 CPE 47
CCN(C[C@@H]1N[C@H](CO)[C@H]1c1ccccc1)C(=O)c1ccncc1	DENV2 CPE 25.7
COc1ccc(Nc2cc(C)nc3ccccc23)cc1	SIRT5 block 18.3 (no result: E-selectin induc, DENV2 CPE)
O=C(O)c1cccc2cccc(-c3c4ccc(=O)c(O)c-4oc4c(O)c(O)ccc34)c12	SIRT5 block 36.7 (no result: PglD DTNB)
COc1cccc(S(=O)(=O)N(C)C[C@H]2Oc3cc(C4=CCCC4)ccc3S(=O)(=O)N([C@H](C)CO)C[C@H]2C)c1	SIRT5 block 21.3
C[C@H]1CN([C@@H](C)CO)C(=O)c2cccc(NC(=O)C3CCCCC3)c2O[C@@H]1CN(C)Cc1ccc(C(=O)Nc2ccccc2N)cc1	DENV2 CPE 80.1
C[C@@H]1CN([C@@H](C)CO)S(=O)(=O)c2ccc(-c3ccccc3)cc2O[C@@H]1CN(C)C(=O)c1ccc2c(c1)OCO2	SIRT5 block 15.9
